Activity calls are given as the source filed them. The rule behind the calls is not given here.
How the values were obtained:
THP-1 [1] = experiment: Immunomodulatory effect in human THP1 cells assessed as increase in LPS-induced TNF-alpha release at 20.2 uM after 24 hrs by sandwich ELISA relative to LPS; type: functional
Summary of the method: (§1)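 THP-1 cells at 10⁶ cells/ml in RPMI 1640 with 10% heat-inactivated FCS. Co-incubated 24 h with compound (0.2–200 µM) plus E. coli 0127:B8 LPS 1 ng/ml, DMSO vehicle ≤0.2% final. TNF-α in supernatant expressed as % of LPS-induced release, mean ± SD of 6 samples.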

THP-1 [2] = experiment: Immunomodulatory effect in human THP1 cells assessed as increase in LPS-induced TNF-alpha release at 0.2 uM after 24 hrs by sandwich ELISA relative to LPS; type: functional; summary of the method: as §1
THP-1 [3] = experiment: Immunomodulatory effect in human THP1 cells assessed as increase in LPS-induced TNF-alpha release at 2 uM after 24 hrs by sandwich ELISA relative to LPS; type: functional; summary of the method: as §1
THP-1 [4] = experiment: Immunomodulatory effect in human THP1 cells assessed as increase in LPS-induced TNF-alpha release at 200 uM after 24 hrs by sandwich ELISA relative to LPS; type: functional; summary of the method: as §1
THP-1 [5] = experiment: Immunomodulatory effect in human THP1 cells assessed as increase in LPS-induced TNF-alpha release after 24 hrs by sandwich ELISA relative to LPS; type: functional, cell-based; summary of the method: as §1
PBMC [6] = experiment: Immunomodulatory effect in human PBMC cells assessed as increase in LPS-induced TNF-alpha release at 20.2 uM after 24 hrs by sandwich ELISA; type: functional, cell-based
THP-1 [7] = experiment: Cytotoxicity against human THP1 cells assessed as LDH release at 20.2 uM; type: cell-based; conditions: thp-1, 20.2 µM
Summary of the method: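 LDH leakage into the medium used as the cytotoxicity read-out, taken at the highest concentration tested.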

PBMC [8] = experiment: Cytotoxicity against human PBMC assessed as LDH release at 20.2 uM; type: cell-based
THP-1 [9] = experiment: Toxicity in human THP1 cells assessed TNF-alpha release at 20.2 uM after 24 hrs by sandwich ELISA; type: cell-based; conditions: thp-1, 24 h
Summary of the method: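 THP-1 in supplemented RPMI 1640 co-incubated 24 h with 20.2 µM compound and 1 ng/ml LPS, DMSO ≤0.2%. TNF-α release expressed as % of the LPS-only response, mean ± SD of 6 samples, Mann-Whitney U test.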

THP-1 [10] = experiment: Toxicity in human THP1 cells assessed TNF-alpha release at 20.2 uM after 3 to 24 hrs by sandwich ELISA; type: cell-based; conditions: thp-1, 20.2 µM
Summary of the method: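 Time course in THP-1 cells, with release sampled at 3, 8 and 24 h. Cells co-incubated with test agent and 1 ng/ml LPS. Co-incubation was compared with preincubation.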

Q: With `CC(=O)N[C@H]1C(O)O[C@H](CO)[C@@H](O)[C@@H]1O[C@H](C)C(=O)N[C@@H](C)C(=O)N[C@H](CCC(=O)O)C(N)=O` (stereo not given in full) [MURAMYL DIPEPTIDE] as the molecule, how does the Activity (THP-1 [1]) read?
A: Its Activity is 187.4%.

Q: What about the Activity (THP-1 [2]) of the same molecule?
A: The Activity was 108%.

Q: What about the Activity (THP-1 [3]) of the same molecule?
A: Its Activity is 171.8%.

Q: What about the Activity (THP-1 [4]) of the same molecule?
A: The Activity was 306.8%.

Q: And the Activity (THP-1 [5])?
A: The Activity was “Dose-dependent effect”.

Q: What about the Activity (PBMC [6]) of the same molecule?
A: The Activity was “Active”.

Q: And the Activity (THP-1 [7])?
A: The Activity was “Non-toxic”.

Q: And the Activity (PBMC [8])?
A: Its Activity is “Non-toxic”.

Q: And the Activity (THP-1 [9])?
A: Its Activity is “Non-toxic”.

Q: What about the Activity (THP-1 [10]) of the same molecule?
A: The Activity was “Non-toxic”.

Reference: ChEMBL document CHEMBL1821722, “Design, synthesis and biological evaluation of novel desmuramyldipeptide analogs” (Eur J Med Chem, 2011)
